Converted amounts (≈) assume the structure as drawn.
Assays:
[1] = Kinetic solubility of the compound in 2nd fluid of Disintegration Test of the Japanese Pharmacopoeia at pH 6.8; format: physicochemical; conditions: read-out: Kinetic_solubility
Summary of the method: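 Kinetic solubility measured in JP2 (2nd fluid of Disintegration Test, Japanese Pharmacopoeia), pH 6.8.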

[2] = Metabolic stability in mouse liver microsomes; format: ADME, Microsome; conditions: read-out: Stability
Summary of the method: (§1)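 Metabolic stability measured in hepatic microsomes, expressed in µL/min/mg.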

[3] = Metabolic stability in human liver microsomes; format: ADME, Microsome; conditions: read-out: Stability; summary of the method: as §1

solubility kinetic [1]	microsomal CLint [2]	microsomal CLint [3]	Compound
53 µg/mL (≈ 119 µM)			Cc1cc(C(=O)Nc2cc(Oc3ccc4nc(NC(=O)C5CC5)nn4c3)ccc2C)n(C)n1
1.2 µg/mL (≈ 2.49 µM)			Cc1ccc(Oc2ccc3nc(NC(=O)C4CC4)nn3c2)cc1NC(=O)c1scc(C)c1Cl
12 µg/mL (≈ 29.4 µM)			Cc1ccc(Oc2ccc3nc(NC(=O)C4CC4)nn3c2)cc1NC(=O)CC(C)C
> 93 µg/mL	78 µL/min/mg	6 µL/min/mg	Cc1ccc(Oc2ccc3nc(NC(=O)C4CC4)nn3c2)cc1NC(=O)c1cn(C)nc1C
0.16 µg/mL (≈ 0.346 µM)			Cc1nc(C(=O)Nc2cc(Oc3ccc4nc(NC(=O)C5CC5)nn4c3)ccc2C)c(C)s1
> 80 µg/mL			Cc1ccc(Oc2ccc3nc(NC(=O)C4CC4)nn3c2)cc1NC(=O)c1ccnn1C

Continued, molecule first:

Compound	solubility kinetic [1]	microsomal CLint [2]	microsomal CLint [3]
Cc1cc(C(=O)Nc2cc(Oc3ccc4nc(NC(=O)C5CC5)sc4n3)ccc2C)n(C)n1	4.8 µg/mL (≈ 10.4 µM)		
Cc1cc(C(=O)Nc2cccc(Oc3ccc4nc(NC(=O)C5CC5)sc4c3)c2)n(C)n1	0.22 µg/mL (≈ 0.492 µM)		
Cc1cc(C(=O)Nc2cc(Oc3ccc4nc(NC(=O)C5CC5)cn4c3)ccc2C)n(C)n1	2.9 µg/mL (≈ 6.52 µM)		
Cc1cc(C(=O)Nc2ccc(C)c(Oc3ccc4nc(NC(=O)C5CC5)nn4c3)c2)n(C)n1	3.7 µg/mL (≈ 8.31 µM)		
Cc1cc(C(=O)Nc2cccc(Oc3ccc4nc(NC(=O)C5CC5)sc4n3)c2)n(C)n1	< 0.04 µg/mL		
Cc1cc(C(=O)Nc2cc(Oc3ccc4nc(NC(=O)C5CC5)nn4c3)ccc2F)n(C)n1	65 µg/mL (≈ 145 µM)	45 µL/min/mg	10 µL/min/mg
Cc1cc(C(=O)Nc2cccc(Oc3ccc4nc(NC(=O)C5CC5)cn4n3)c2)n(C)n1	1.7 µg/mL (≈ 3.94 µM)	43 µL/min/mg	6 µL/min/mg
Cc1cc(C(=O)Nc2cccc(Oc3ccc4nc(NC(=O)C5CC5)nn4c3)c2)n(C)n1	1.2 µg/mL (≈ 2.78 µM)		
Cc1cc(NC(=O)c2cc(C)nn2C)cc(Oc2ccc3nc(NC(=O)C4CC4)nn3c2)c1	3.2 µg/mL (≈ 7.18 µM)		
Cc1ccc(Oc2ccc3nc(NC(=O)C4CC4)nn3c2)cc1NC(=O)C1CCC1	> 78 µg/mL		
Cc1cc(C(=O)Nc2cccc(Oc3ccc4nc(NC(=O)C5CC5)cn4c3)c2)n(C)n1	0.73 µg/mL (≈ 1.7 µM)		
